In brackets after ≈: the same amount, converted by molar mass. Some results are limits rather than exact numbers.

Assay [1] concerns Micrococcus luteus. The experiment in a line: Antibacterial activity against Micrococcus luteus MTCC 2470 after 24 hrs by well diffusion assay. The class given is functional. To be noted: MTCC 2470, 24 h. Background: Agar diffusion results depend on both activity and mobility in agar.
The test system of assay [2] is Staphylococcus aureus. The assay is described as follows: Antibacterial activity against Staphylococcus aureus MTCC 96 after 24 hrs by well diffusion assay. The class given is functional. The following applies: MTCC 96, 24 h.
In assay [3] the test system is Staphylococcus aureus. The experiment in a line: Antibacterial activity against Staphylococcus aureus MLS-16 MTCC 2940 after 24 hrs by well diffusion assay. To be noted: MLS-16 MTCC 2940, 24 h. The class given is functional.
The next assay deals with Candida albicans. The assay is described as follows: Antifungal activity against Candida albicans MTCC 3017 after 24 hrs by well diffusion assay. The following applies: MTCC 3017, 24 h. The class given is functional. In outline:
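Well diffusion screen against Candida and related fungal strains. Read-out is MIC in µg/mL, with miconazole as the reference drug.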

For assay [4], the system named is Bacillus subtilis. The experiment in a line: Antibacterial activity against Bacillus subtilis MTCC 121 after 24 hrs by well diffusion assay. The following applies: MTCC 121, 24 h. The class given is functional.
The test system of another assay is Escherichia coli. The experiment in a line: Antibacterial activity against Escherichia coli MTCC 739 after 24 hrs by well diffusion assay. The class given is functional. To be noted: MTCC 739, 24 h.
A further assay relates to Raoultella planticola. The experiment in a line: Antibacterial activity against Klebsiella planticola MTCC 530 after 24 hrs by well diffusion assay. The class given is functional. The following applies: MTCC 530, 24 h.
Another assay relates to Pseudomonas aeruginosa. The experiment in a line: Antibacterial activity against Pseudomonas aeruginosa MTCC 2453 after 24 hrs by well diffusion assay. The class given is functional. To be noted: MTCC 2453, 24 h.
A short description of assay [5]: Cytotoxicity against human DU145 cells by MTT assay. The class given is functional, cell-based. To be noted: DU-145. (Formazan colour is commonly taken as a measure of viable cells.)
Another assay concerns HepG2. The assay is described as follows: Cytotoxicity against human HepG2 cells by MTT assay. The class given is functional, cell-based.
A short description of assay [6]: Cytotoxicity against human SKOV3 cells by MTT assay. The class given is functional, cell-based. To be noted: SK-OV-3.
A further assay concerns MDA-MB-231. The experiment in a line: Cytotoxicity against human MDA-MB-231 cells by MTT assay. The class given is functional, cell-based.
In assay [7] the test system is Micrococcus luteus. The experiment in a line: Bactericidal activity against Micrococcus luteus MTCC 2470 after 24 hrs. The class given is functional. The following applies: MTCC 2470, 24 h. Summed up:
(§1)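 Minimum bactericidal concentration was determined on four Gram-positive strains, for the compounds active in the preliminary antibacterial screen.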

Assay [8] has as its system Staphylococcus aureus. The assay is described as follows: Bactericidal activity against Staphylococcus aureus MTCC 96 after 24 hrs. The class given is functional. The following applies: MTCC 96, 24 h. In outline:
as §1

Assay [9] has as its system Staphylococcus aureus. The experiment in a line: Bactericidal activity against Staphylococcus aureus MLS-16 MTCC 2940 after 24 hrs. The class given is functional. To be noted: MLS-16 MTCC 2940, 24 h. Summed up: as §1
Assay [10] concerns Bacillus subtilis. The assay is described as follows: Bactericidal activity against Bacillus subtilis MTCC 121 after 24 hrs by well diffusion assay. The class given is functional. The following applies: MTCC 121, 24 h. Summed up: as §1
Assay [11] concerns Micrococcus luteus. The experiment in a line: Antibiofilm activity against Micrococcus luteus MTCC 2470 after 24 hrs by crystal violet staining based method. The class given is functional, organism-based. The following applies: MTCC 2470, 24 h. In outline: (§2)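 Biofilm inhibition was tested on the four Gram-positive strains, using crystal violet staining.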
Assay [12] has as its system Bacillus subtilis. The assay is described as follows: Antibiofilm activity against Bacillus subtilis MTCC 121 after 24 hrs by well diffusion assay by crystal violet staining based method. The class given is functional, organism-based. To be noted: MTCC 121, 24 h. Summed up:
as §2

In the case of `CCCCCCCCC(CCCCCCCCC(=O)OC)SCC(=O)N[C@H](C(=O)OC)c1c[nH]c2ccccc12` (some centres undefined), the minimal inhibitory concentration (MIC) against Micrococcus luteus [1], with Staphylococcus aureus [2], against Staphylococcus aureus [3], in the assay with Candida albicans, against Bacillus subtilis [4] and against Escherichia coli was over 125 µg/mL in each case. The MIC with Raoultella planticola and with Pseudomonas aeruginosa was over 125 µg/mL each time.
With `CCCCCCCCC(CCCCCCCCC(=O)OC)SCC(=O)N[C@@H](Cc1ccccc1)C(=O)OC` (some centres undefined), the MIC in the assay with Micrococcus luteus [1], in the assay with Staphylococcus aureus [2], in the assay on Staphylococcus aureus [3], with Candida albicans, against Bacillus subtilis [4] and in the assay on Escherichia coli was over 125 µg/mL throughout. The MIC in the assay with Raoultella planticola and in the assay on Pseudomonas aeruginosa was over 125 µg/mL each time. The IC50 (in general, the concentration that inhibits the measured activity by half) in assay [5] was found to be 49.1 µM; with HepG2, 33.6 µM; in assay [6], 42.5 µM; in the assay on MDA-MB-231, 38.6 µM.
Turning to `COc1cccc2c1C(=O)c1c(O)c3c(c(O)c1C2=O)C[C@@](O)(C(=O)CO)C[C@@H]3O[C@H]1C[C@H](N)[C@H](O)[C@H](C)O1` [DOXORUBICIN], the concentration for half-maximal inhibition (IC50) turned out to be 0.8 µM in the assay on HepG2, 0.8 µM in [6] and 0.7 µM in the assay with MDA-MB-231.
Regarding `O=C(O)c1cn(C2CC2)c2cc(N3CCNCC3)c(F)cc2c1=O` [CIPROFLOXACIN], the MIC – broadly, the lowest concentration that inhibits growth of the organism – with Micrococcus luteus [1] was 0.9 µg/mL (≈ 2.72 µM); against Staphylococcus aureus [2], 0.9 µg/mL (≈ 2.72 µM); in the assay on Staphylococcus aureus [3], 0.9 µg/mL (≈ 2.72 µM); with Candida albicans it was over 125 µg/mL; in the assay with Bacillus subtilis [4], 0.9 µg/mL (≈ 2.72 µM); in the assay on Escherichia coli, 0.9 µg/mL (≈ 2.72 µM). For the same compound, the MIC against Raoultella planticola and in the assay on Pseudomonas aeruginosa was 0.9 µg/mL (≈ 2.72 µM) each time. The minimum bactericidal concentration (MBC) (as a rule, the smallest concentration meeting the test's criterion for killing) in the assay on Micrococcus luteus [7] worked out at 0.9 µg/mL (≈ 2.72 µM); with Staphylococcus aureus [8] it was 1.9 µg/mL (≈ 5.73 µM); in the assay with Staphylococcus aureus [9] it was 1.9 µg/mL (≈ 5.73 µM); against Bacillus subtilis [10] it was 1.9 µg/mL (≈ 5.73 µM). Moreover, the 50% inhibitory concentration (IC50) in the assay on Micrococcus luteus [11] and in the assay with Bacillus subtilis [12] was 0.5 µM each time.
As to `CCCCCCCCC(CCCCCCCCC(=O)OC)SCC(=O)N[C@H](C(=O)OC)c1c[nH]cn1` (some centres undefined), the minimal inhibitory concentration (MIC) with Micrococcus luteus [1] was 3.9 µg/mL (≈ 7.42 µM); against Staphylococcus aureus [2] it was over 125 µg/mL; in the assay on Staphylococcus aureus [3], over 125 µg/mL; in the assay with Candida albicans, over 125 µg/mL; in the assay with Bacillus subtilis [4], 3.9 µg/mL (≈ 7.42 µM); against Escherichia coli, over 125 µg/mL. In addition, the MIC against Raoultella planticola and against Pseudomonas aeruginosa was over 125 µg/mL in each case. Further, the minimum bactericidal concentration (MBC) turned out to be 7.8 µg/mL (≈ 14.8 µM) against Micrococcus luteus [7] and 3.9 µg/mL (≈ 7.42 µM) with Bacillus subtilis [10]. Also, the IC50 with Micrococcus luteus [11] came to 2.1 µM; in the assay on Bacillus subtilis [12] it was 1.9 µM.

The record behind these values is ChEMBL document CHEMBL3745670, “Synthesis and biological evaluation of novel lipoamino acid derivatives” (Bioorg Med Chem Lett, 2016).
